# Measurements published in ChEMBL document CHEMBL3232892, “Inhibition of cellular proliferation and induction of apoptosis in human lung adenocarcinoma A549 cells by T-type calcium channel antagonist” (Bioorg Med Chem Lett, 2014).
# pIC50: −log10 of the molar value. Activity calls are given as the source filed them. The calls are words filed in the database; no cut-off is given here.
# What was measured:
# A549 [1] = assay: Induction of apoptosis in human A549 cells assessed as reduction in pro-caspase-3 expression at 5 uM after 24 hrs by Western blot analysis; type: functional, cell-based
# Method in brief: (§1)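 Cells treated 24 h without compound or at 1, 3 or 5 µM. Pro-caspase-3, pro-caspase-9 and PARP cleavage assessed by Western blot.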
# A549 [2] = assay: Induction of apoptosis in human A549 cells assessed as reduction in pro-caspase-9 expression at 5 uM after 24 hrs by Western blot analysis; type: functional, cell-based; method in brief: as §1
# A549 [3] = assay: Induction of apoptosis in human A549 cells assessed as increase in PARP protein cleavage at 5 uM after 24 hrs by Western blot analysis; type: functional, cell-based; method in brief: as §1
# A549 [4] = assay: Selectivity ratio of IC50 for human A549 cells to IC50 for human MIAPaCa2 cells; type: functional
# A549 [5] = assay: Ratio of KYS05090 IC50 to compound IC50 for human A549 cells after 48 hrs by MTT assay; type: functional
# MIA PaCa-2 [6] = assay: Ratio of KYS05090 IC50 to compound IC50 for human MIAPaCa2 cells after 48 hrs by MTT assay; type: functional
# A549 [7] = assay: Cytotoxicity against human A549 cells after 48 hrs by MTT assay; type: functional, cell-based; details: for pIC50: A549, 48 h
# Method in brief: (§2)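 Cells seeded and grown 24 h, then exposed 48 h to a range of concentrations in DMSO (final 0.1%), with vehicle controls at equal DMSO. Medium replaced with 0.5 mg/mL MTT in RPMI with 10% FBS for 2 h at 37 °C, reduced dye dissolved in DMSO, absorbance read at 540 nm. Triplicates; IC50 from dose–response.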
# [8] = (§3) Cytotoxicity against human MIAPaCa2 cells after 48 hrs by MTT assay; type: functional, cell-based; details: MIA PaCa-2, 48 h; method in brief: as §2
# MIA PaCa-2 [9] = assay: as §3; type: functional, cell-based; method in brief: as §2
# [10] = molecular target: T1, Voltage-dependent T-type calcium channel subunit alpha-1G (Homo sapiens, UniProt O43497); assay: Inhibition of T-type CaV3.1 channel (unknown origin) expressed in HEK293 cells assessed as inhibition of calcium current at 1 uM by whole cell patch-clamp method; type: cell-based
# T1 sequence (O43497 whole entry): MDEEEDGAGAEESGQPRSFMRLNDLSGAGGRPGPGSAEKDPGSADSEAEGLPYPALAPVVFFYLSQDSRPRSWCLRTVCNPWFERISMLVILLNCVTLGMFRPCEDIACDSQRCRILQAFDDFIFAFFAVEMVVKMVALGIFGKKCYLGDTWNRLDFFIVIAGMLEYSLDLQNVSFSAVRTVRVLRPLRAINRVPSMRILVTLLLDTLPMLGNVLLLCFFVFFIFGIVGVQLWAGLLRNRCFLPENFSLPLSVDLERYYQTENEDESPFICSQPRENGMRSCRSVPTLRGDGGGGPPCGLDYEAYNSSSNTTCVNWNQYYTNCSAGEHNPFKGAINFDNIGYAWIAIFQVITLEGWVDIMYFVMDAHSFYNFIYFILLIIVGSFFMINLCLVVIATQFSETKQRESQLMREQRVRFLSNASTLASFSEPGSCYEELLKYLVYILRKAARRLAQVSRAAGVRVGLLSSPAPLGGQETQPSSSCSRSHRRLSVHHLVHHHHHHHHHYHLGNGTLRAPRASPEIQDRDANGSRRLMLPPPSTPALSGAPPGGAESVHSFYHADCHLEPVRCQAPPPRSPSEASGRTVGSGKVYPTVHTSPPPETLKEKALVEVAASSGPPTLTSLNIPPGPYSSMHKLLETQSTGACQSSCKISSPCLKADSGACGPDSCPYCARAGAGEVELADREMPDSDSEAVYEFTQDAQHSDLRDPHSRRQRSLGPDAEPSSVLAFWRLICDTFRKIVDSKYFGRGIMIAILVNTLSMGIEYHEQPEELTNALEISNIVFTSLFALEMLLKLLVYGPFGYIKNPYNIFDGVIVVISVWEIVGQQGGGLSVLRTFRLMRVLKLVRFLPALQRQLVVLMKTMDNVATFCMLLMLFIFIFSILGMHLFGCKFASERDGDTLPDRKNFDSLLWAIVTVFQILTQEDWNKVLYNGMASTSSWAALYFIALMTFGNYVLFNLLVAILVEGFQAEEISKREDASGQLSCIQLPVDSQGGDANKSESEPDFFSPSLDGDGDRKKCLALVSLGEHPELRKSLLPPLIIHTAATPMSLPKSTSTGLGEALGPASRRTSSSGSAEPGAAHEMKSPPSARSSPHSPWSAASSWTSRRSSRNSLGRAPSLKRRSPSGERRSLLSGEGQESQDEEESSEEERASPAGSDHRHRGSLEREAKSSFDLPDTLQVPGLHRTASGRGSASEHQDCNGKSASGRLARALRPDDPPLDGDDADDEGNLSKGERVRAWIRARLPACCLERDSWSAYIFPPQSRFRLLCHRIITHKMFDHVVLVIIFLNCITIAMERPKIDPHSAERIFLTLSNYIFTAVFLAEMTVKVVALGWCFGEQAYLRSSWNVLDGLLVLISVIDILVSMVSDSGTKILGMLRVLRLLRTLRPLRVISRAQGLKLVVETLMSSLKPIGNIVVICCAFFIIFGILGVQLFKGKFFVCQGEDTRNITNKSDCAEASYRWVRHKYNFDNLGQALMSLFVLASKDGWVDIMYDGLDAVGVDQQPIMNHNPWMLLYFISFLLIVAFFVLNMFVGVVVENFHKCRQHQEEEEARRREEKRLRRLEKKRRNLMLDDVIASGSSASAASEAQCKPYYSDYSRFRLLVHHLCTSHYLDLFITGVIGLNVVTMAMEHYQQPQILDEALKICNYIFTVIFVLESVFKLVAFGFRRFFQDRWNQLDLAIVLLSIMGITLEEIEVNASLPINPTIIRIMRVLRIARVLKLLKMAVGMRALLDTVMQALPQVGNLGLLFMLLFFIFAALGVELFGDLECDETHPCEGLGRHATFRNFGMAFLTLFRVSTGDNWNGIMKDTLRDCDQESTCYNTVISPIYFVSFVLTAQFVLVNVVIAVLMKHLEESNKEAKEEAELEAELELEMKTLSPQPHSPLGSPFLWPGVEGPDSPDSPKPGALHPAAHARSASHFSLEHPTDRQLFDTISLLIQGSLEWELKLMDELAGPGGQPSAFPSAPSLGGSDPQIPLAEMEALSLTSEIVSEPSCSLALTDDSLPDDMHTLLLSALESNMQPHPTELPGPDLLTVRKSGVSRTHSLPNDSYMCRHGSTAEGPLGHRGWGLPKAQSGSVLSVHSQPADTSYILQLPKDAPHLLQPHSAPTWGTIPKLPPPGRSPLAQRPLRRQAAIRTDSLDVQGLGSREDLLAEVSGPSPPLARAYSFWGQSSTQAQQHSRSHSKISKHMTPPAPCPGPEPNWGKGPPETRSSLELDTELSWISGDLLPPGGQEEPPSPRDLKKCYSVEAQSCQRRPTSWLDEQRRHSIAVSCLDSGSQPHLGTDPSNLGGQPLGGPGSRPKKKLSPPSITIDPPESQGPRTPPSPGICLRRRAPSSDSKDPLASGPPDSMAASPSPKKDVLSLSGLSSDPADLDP
# [11] = molecular target: T1, Voltage-dependent T-type calcium channel subunit alpha-1G; assay: Inhibition of T-type CaV3.1 channel (unknown origin) expressed in HEK293 cells assessed as inhibition of calcium current by whole cell patch-clamp method; type: cell-based
# A549 [12] = assay: Cell cycle arrest in human A549 cells assessed as accumulation at sub-G1 phase at 5 uM after 24 hrs by flow cytometry (reference value: 7.8 %); type: functional
# A549 [13] = assay: Cell cycle arrest in human A549 cells assessed as accumulation at G0/G1 phase at 5 uM after 24 hrs by flow cytometry (reference value: 53.1 %); type: functional
# A549 [14] = assay: Cell cycle arrest in human A549 cells assessed as accumulation at S phase at 5 uM after 24 hrs by flow cytometry (reference value: 17.6 %); type: functional
# A549 [15] = assay: Cell cycle arrest in human A549 cells assessed as accumulation at G2/M phase at 5 uM after 24 hrs by flow cytometry (reference value: 21.6 %); type: functional
# A549 [16] = assay: Cell cycle arrest in human A549 cells assessed as accumulation at sub-G1 phase at 5 uM after 48 hrs by flow cytometry (reference value: 4.9 %); type: functional
# A549 [17] = assay: Cell cycle arrest in human A549 cells assessed as accumulation at G0/G1 phase at 5 uM after 48 hrs by flow cytometry (reference value: 57.8 %); type: functional
# A549 [18] = assay: Cell cycle arrest in human A549 cells assessed as accumulation at S phase at 5 uM after 48 hrs by flow cytometry (reference value: 12.0 %); type: functional
# A549 [19] = assay: Cell cycle arrest in human A549 cells assessed as accumulation at G2/M phase at 5 uM after 48 hrs by flow cytometry (reference value: 25.4 %); type: functional
# A549 [20] = assay: Induction of apoptosis in human A549 cells assessed as viable cells at 3 uM after 24 hrs by annexin V/PI staining-based FACS analysis (reference value: 91.1 %); details: A549, 24 h
# A549 [21] = assay: Induction of apoptosis in human A549 cells assessed as viable cells at 5 uM after 24 hrs by annexin V/PI staining-based FACS analysis (reference value: 91.1 %); details: A549, 24 h
# A549 [22] = assay: Induction of apoptosis in human A549 cells assessed as viable cells at 1 uM after 24 hrs by annexin V/PI staining-based FACS analysis (reference value: 91.1 %); details: A549, 24 h
# A549 [23] = assay: Induction of apoptosis in human A549 cells assessed as necrotic cells at 3 uM after 24 hrs by annexin V/PI staining-based FACS analysis (reference value: 2.8 %)
# A549 [24] = assay: Induction of apoptosis in human A549 cells assessed as necrotic cells at 5 uM after 24 hrs by annexin V/PI staining-based FACS analysis (reference value: 2.8 %)
# A549 [25] = assay: Induction of apoptosis in human A549 cells assessed as necrotic cells at 1 uM after 24 hrs by annexin V/PI staining-based FACS analysis (reference value: 2.8 %)
# A549 [26] = assay: Induction of apoptosis in human A549 cells assessed as late apoptotic cells at 3 uM after 24 hrs by annexin V/PI staining-based FACS analysis (reference value: 3.5 %)
# A549 [27] = assay: Induction of apoptosis in human A549 cells assessed as late apoptotic cells at 5 uM after 24 hrs by annexin V/PI staining-based FACS analysis (reference value: 3.5 %)
# A549 [28] = assay: Induction of apoptosis in human A549 cells assessed as late apoptotic cells at 1 uM after 24 hrs by annexin V/PI staining-based FACS analysis (reference value: 3.5 %)
# A549 [29] = assay: Induction of apoptosis in human A549 cells assessed as early apoptotic cells at 3 uM after 24 hrs by annexin V/PI staining-based FACS analysis (reference value: 2.6 %)
# A549 [30] = assay: Induction of apoptosis in human A549 cells assessed as early apoptotic cells at 5 uM after 24 hrs by annexin V/PI staining-based FACS analysis (reference value: 2.6 %)
# A549 [31] = assay: Induction of apoptosis in human A549 cells assessed as early apoptotic cells at 1 uM after 24 hrs by annexin V/PI staining-based FACS analysis (reference value: 2.6 %)
# A549 [32] = assay: Cell cycle arrest in human A549 cells assessed as accumulation at sub-G1 phase at 10 uM after 24 hrs by flow cytometry (reference value: 7.8 %); type: functional
# A549 [33] = assay: Cell cycle arrest in human A549 cells assessed as accumulation at G0/G1 phase at 10 uM after 24 hrs by flow cytometry (reference value: 53.1 %); type: functional
# A549 [34] = assay: Cell cycle arrest in human A549 cells assessed as accumulation at S phase at 10 uM after 24 hrs by flow cytometry (reference value: 17.6 %); type: functional
# A549 [35] = assay: Cell cycle arrest in human A549 cells assessed as accumulation at G2/M phase at 10 uM after 24 hrs by flow cytometry (reference value: 21.6 %); type: functional
# A549 [36] = assay: Cell cycle arrest in human A549 cells assessed as accumulation at sub-G1 phase at 10 uM after 48 hrs by flow cytometry (reference value: 4.9 %); type: functional
# A549 [37] = assay: Cell cycle arrest in human A549 cells assessed as accumulation at G0/G1 phase at 10 uM after 48 hrs by flow cytometry (reference value: 57.8 %); type: functional
# A549 [38] = assay: Cell cycle arrest in human A549 cells assessed as accumulation at S phase at 10 uM after 48 hrs by flow cytometry (reference value: 12.0 %); type: functional
# A549 [39] = assay: Cell cycle arrest in human A549 cells assessed as accumulation at G2/M phase at 10 uM after 48 hrs by flow cytometry (reference value: 25.4 %); type: functional
smiles,measurement,setting,value
CN(C)CCN1CCN(C2=Nc3ccccc3C(CC(=O)NCc3ccccc3)N2c2ccc(C3CCCCC3)cc2)CC1.Cl (stereo unspecified),Activity,A549 [1],Active
same,Activity,A549 [2],Active
same,Activity,A549 [3],Active
same,Ratio IC50,A549 [4],2
same,Ratio IC50,A549 [5],2
same,Ratio IC50,MIA PaCa-2 [6],2
same,inhibition,A549 [7],Dose-dependent effect
same,pIC50,A549 [7],5.65
same,pIC50,[8],6.03
same,inhibition,MIA PaCa-2 [9],Dose-dependent effect
same,inhibition,[10],53.2%
same,pIC50,[11],5.98
same,Activity,A549 [12],15.8%
same,Activity,A549 [13],55.4%
same,Activity,A549 [14],12.8%
same,Activity,A549 [15],16%
same,Activity,A549 [16],77.8%
same,Activity,A549 [17],15.7%
same,Activity,A549 [18],4.6%
same,Activity,A549 [19],1.9%
same,viability at 3 µM,A549 [20],67.4%
same,viability at 5 µM,A549 [21],53.4%
same,viability at 1 µM,A549 [22],91.8%
same,Activity,A549 [23],0.3%
same,Activity,A549 [24],1.3%
same,Activity,A549 [25],2.5%
same,Activity,A549 [26],1.9%
same,Activity,A549 [27],13.3%
same,Activity,A549 [28],3.2%
same,Activity,A549 [29],30.4%
same,Activity,A549 [30],32.1%
same,Activity,A549 [31],2.5%
CN(C)CCN1CCN(C2=Nc3ccccc3C(CC(=O)NCc3ccc([N+](=O)[O-])cc3)N2c2ccc(-c3ccccc3)cc2)CC1.Cl (stereo unspecified),Ratio IC50,A549 [4],2
same,pIC50,A549 [7],5.33
same,pIC50,[8],5.66
same,inhibition,[10],38.1%
CN(C)C(=O)NCCCN(C)C1=Nc2ccccc2C(CC(=O)NCc2ccc(F)cc2)N1c1ccc(-c2ccccc2)cc1.Cl (stereo unspecified),Ratio IC50,A549 [4],2
same,pIC50,A549 [7],4.83
same,pIC50,[8],5.13
same,inhibition,[10],53.5%
same,pIC50,[11],6.22
CN(C)CCCCCN(C)C1=Nc2ccccc2C(CC(=O)NCc2ccccc2)N1c1ccc(-c2ccccc2)cc1.Cl.Cl (stereo unspecified),Ratio IC50,A549 [4],2
same,pIC50,A549 [7],5.39
same,pIC50,[8],5.71
same,inhibition,[10],76.6%
same,Activity,A549 [12],55.3%
same,Activity,A549 [13],33.6%
same,Activity,A549 [14],8.8%
same,Activity,A549 [15],2.2%
same,Activity,A549 [16],98.1%
same,Activity,A549 [17],1.2%
same,Activity,A549 [18],0.6%
same,Activity,A549 [19],0.1%
CN(C)CCN1CCN(C2=Nc3ccccc3C(CC(=O)OCc3ccccc3)N2c2ccc(-c3ccccc3)cc2)CC1 (stereo unspecified),Ratio IC50,A549 [4],2
same,pIC50,A549 [7],5.37
same,pIC50,[8],5.57
same,inhibition,[10],46.4%
same,pIC50,[11],5.74
CN(C)CCCCCCN(C)C1=Nc2ccccc2C(CC(=O)NCc2ccccc2)N1c1ccc2ccccc2c1.Cl (stereo unspecified),Ratio IC50,A549 [4],2
same,pIC50,A549 [7],5.26
same,pIC50,[8],5.60
same,inhibition,[10],26.4%
CC(C)c1ccc(N2C(N3CCN(CCN(C)C)CC3)=Nc3ccccc3C2CC(=O)NCc2ccccc2)cc1.Cl (stereo unspecified),Ratio IC50,A549 [4],2
same,pIC50,A549 [7],5.12
same,pIC50,[8],5.52
same,inhibition,[10],39.2%
CN(C)CCN1CCN(C2=Nc3ccccc3C(CC(=O)NCc3ccc(N(S(C)(=O)=O)S(C)(=O)=O)cc3)N2c2ccc(-c3ccccc3)cc2)CC1.Cl (stereo unspecified),Ratio IC50,A549 [4],2
same,pIC50,A549 [7],4.68
same,pIC50,[8],4.79
same,inhibition,[10],64.3%
same,pIC50,[11],6.28
COCC(=O)O[C@]1(CCN(C)CCCc2nc3ccccc3[nH]2)CCc2cc(F)ccc2[C@@H]1C(C)C [MIBEFRADIL],Activity,A549 [32],9.6%
same,Activity,A549 [33],66.1%
same,Activity,A549 [34],10.9%
same,Activity,A549 [35],13.4%
same,Activity,A549 [36],10%
same,Activity,A549 [37],66.8%
same,Activity,A549 [38],12%
same,Activity,A549 [39],11.2%
same,pIC50,A549 [7],4.61
same,pIC50,[8],4.74
COc1ccc(CNC(=O)CC2c3ccccc3N=C(N(C)CCCCCCN(C)C)N2c2ccc3ccccc3c2)cc1.Cl (stereo unspecified),Ratio IC50,A549 [4],2
same,pIC50,A549 [7],5.18
same,pIC50,[8],5.40
same,inhibition,[10],55.2%
same,pIC50,[11],6.14
